Measurements gathered from unrelated publications.
Each line is one published result; the experiments were not run side by side.
Target: Tyrosine-protein kinase receptor Tie-1 (TIE1, Homo sapiens, UniProt P35590)

O=C(NCCCN1CCOCC1)c1ccc(Nc2ncc(Cl)c(-c3ccc(Cl)s3)n2)cc1
remaining binding (binding, competition with immobilised ligand; 1 µM): 44%

CNC(=O)c1ccc(Nc2ncc(C(F)(F)F)c(NCc3nccnc3N(C)S(C)(=O)=O)n2)cc1
remaining binding (cell-free assay, competition with immobilised ligand; 0.1 µM): 47%

CN(C)c1nccc(-c2cnc3ncccn23)n1
remaining binding (binding; 1 µM): 83%

CCN1CCN(Cc2ccc(C(=O)Nc3ccc(C)c(Oc4ccc5c(c4)CC(=O)N5)c3)cc2C(F)(F)F)CC1
remaining binding (binding, competition with immobilised ligand; 1 µM): 79%

Cc1noc([C@H]2C[C@@H](c3ccc(C(F)(F)F)cc3)CN(C(=O)N3CCS(=O)(=O)C3)C2)n1
remaining binding (cell-free assay, competition with immobilised ligand; 1 µM): 89%

CN(CCCC(F)(F)F)c1nccc(-c2cnn3ncccc23)n1
remaining binding (binding; 1 µM): 100%

c1cncc(-c2cccc(Nc3nccc(NC4CCCCC4)n3)c2)c1
remaining binding (binding, competition with immobilised ligand; 10 µM): 17%

O=C(c1ccc(Nc2nccc(-c3cc4ccccc4s3)n2)cc1)N1CCC(N2CCCC2)CC1
remaining binding (binding, competition with immobilised ligand; 1 µM): 23%

CNC(=O)[C@@H]1CC[C@@H](n2c(-c3ccc4cnccc4c3)nc3ccc(C(=O)NCc4cccc(C(N)=O)c4)cc32)C1
remaining binding (binding, competition with immobilised ligand; 1 µM): 85%

Nc1ncc2c(n1)-c1c([nH]c3ccc(C#CC4CC4)cc13)CCCC2
remaining binding (binding, competition with immobilised ligand; 1 µM): 96%

CN(c1nccc(-c2cnn3ncccc23)n1)C1CC1
remaining binding (binding; 1 µM): 100%

O=C(NCC1CCOCC1)c1n[nH]cc1NC(=O)c1c(F)cccc1F
remaining binding (binding, competition with immobilised ligand; 1 µM): 85%

C[C@@H](c1cccc(C#N)c1)n1cc(Cl)cc(C(N)=O)c1=N
remaining binding (cell-free assay, competition with immobilised ligand; 1 µM): 87%

Cc1cnn2ncc(-c3ccnc(N(C)C)n3)c2c1
remaining binding (binding; 1 µM): 98%

CNCc1ccccc1-c1csc([C@H](C)Nc2nc(C)nc3cc(OC)c(OC)cc23)c1
remaining binding (cell-free assay, competition with immobilised ligand; 1 µM): 100%

O=C(c1ccc(Nc2ncc(Cl)c(-c3ccc(Cl)s3)n2)cc1)N1CCC(N2CCCC2)CC1
remaining binding (binding, competition with immobilised ligand; 1 µM): 18%

O=C(O)[C@@H]1[C@@H](Cn2nnc3ccccc3c2=O)CC[C@H]1C(=O)c1ccc(OCCC2CCOCC2)cc1
remaining binding (cell-free assay, competition with immobilised ligand; 1 µM): 100%

N[C@H]1CCN(c2nccc(-c3cnn4ncccc34)n2)C1
remaining binding (binding; 1 µM): 100%

O=S(=O)(NC1CCC(c2cc(F)ccc2F)(S(=O)(=O)c2ccc(Cl)cc2)CC1)C(F)(F)F (stereo not shown)
remaining binding (cell-free assay, competition with immobilised ligand; 1 µM): 100%

COc1cnc(Nc2cccc(S(N)(=O)=O)c2)nc1N1CCN(c2ccccc2)C(=O)C1
remaining binding (binding, competition with immobilised ligand; 1 µM): 100%

C[C@@H]1CCN(c2nccc(-c3cnn4ncccc34)n2)C1
remaining binding (binding; 1 µM): 100%

C[C@H](NC(=O)c1cnc2n1[C@](C)(Cc1ccc(C#N)cc1)C(=O)N2c1cc(Cl)c(F)c(Cl)c1)C(=O)NC1(c2ccccn2)CC1
remaining binding (cell-free assay, competition with immobilised ligand; 1 µM): 100%
